{"source": "the EternaBench riboswitch data", "key": {"[1]": {"test_system": "MS2 coat protein", "experiment": "apparent Kd, MS2 coat protein; higher = weaker binding; RNA-MaP array; theophylline 2 mM where present", "method_in_brief": "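Each design was made on Illumina sequencing-chip clusters by stalled E. coli RNA polymerase and titrated with SNAP-549-labelled MS2 coat protein from 0.7 or 1.5 nM, doubling to 3 µM, in the absence and then the presence of constant ligand. The buffer was 100 mM Tris-HCl pH 7.5, 80 mM KCl, 4 mM MgCl2, BSA, DTT, yeast tRNA and Tween-20. The apparent Kd is the median of filtered per-cluster fits of binding curves, with green signal normalised to red-channel RNA signal and control-cluster median Fmax.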"}, "[2]": {"test_system": "MS2 coat protein", "experiment": "apparent Kd, MS2 coat protein; higher = weaker binding; RNA-MaP array", "method_in_brief": "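With or without input ligand, designed RNAs transcribed on an Illumina sequencing chip from sequenced DNA templates were incubated at room temperature with fluorescently labeled MS2 coat protein at 1.5 nM to 3 μM. The buffer was Tris-HCl pH 7.5 with KCl, MgCl2, BSA, DTT, tRNA and Tween20, and incubation ran 0.8–1.5 h at the lowest and 10–20 min at the highest concentrations. Apparent Kd is reported as the median of fits to binding curves from individual clusters. Designs measured on fewer than 10 clusters are not included.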"}, "[3]": {"settings": "designed as: ON switch for theophylline, no ligand"}, "[4]": {"settings": "ligand present: theophylline, designed as: ON switch for theophylline"}, "[5]": {"settings": "designed as: OFF switch for theophylline, no ligand"}, "[6]": {"settings": "ligand present: theophylline, designed as: OFF switch for theophylline"}, "[7]": {"settings": "designed as: OFF switch for flavin mononucleotide, no ligand"}, "[8]": {"settings": "ligand present: flavin mononucleotide, designed as: OFF switch for flavin mononucleotide"}, "[9]": {"settings": "designed as: ON switch for flavin mononucleotide, no ligand"}, "[10]": {"settings": "ligand present: flavin mononucleotide, designed as: ON switch for flavin mononucleotide"}}}
{"sequence": "UUUACAUGAGGAUCACCCAUGUGCCAUGAUACCAGACAUGAAAAUGUCCCUUGGCAGCAUGAAGGUACCUCAUCGGGAAACCGAA", "values": [{"measurement": "apparent Kd", "setting": "[1]; [3]", "value": 134, "unit": "nM"}, {"measurement": "apparent Kd", "setting": "[1]; [4]", "value": 247, "unit": "nM"}]}
{"sequence": "GAUGAACUAUGUGAUACCAGACAACAUGAGGAUCACCCAUGUGCGCGUCGUCCUCUGCCUGUCCCUUGGCAGCGUAUAGUUUAUC", "values": [{"measurement": "apparent Kd", "setting": "[1]; [5]", "value": 60.3, "unit": "nM"}, {"measurement": "apparent Kd", "setting": "[1]; [6]", "value": 124, "unit": "nM"}]}
{"sequence": "GAUGAACUAUUUGAUACCAGACUACAUGAGGAUCACCCAUGUGUGUUUAUACUUCUGUCAGUCCCUUGGCAGCAAAUAGUUUAUC", "values": [{"measurement": "apparent Kd", "setting": "[1]; [5]", "value": 62.5, "unit": "nM"}, {"measurement": "apparent Kd", "setting": "[1]; [6]", "value": 106, "unit": "nM"}]}
{"sequence": "AGUACUCGAACGGAUACCAGCCGGACAUGAGGAUCACCCAUGUCCUACCAAUGUUCGGUUGGCCCUUGGCAGCCGUUCGUGUACA", "values": [{"measurement": "apparent Kd", "setting": "[1]; [3]", "value": 588, "unit": "nM"}, {"measurement": "apparent Kd", "setting": "[1]; [4]", "value": 35.2, "unit": "nM"}]}
{"sequence": "GAUGAACUAUUUGAUACCAGACAACAUGAGGAUCACCCAUGUGCGCGUCGUCCUCUGCCUGUCCCUUGGCAGCAAAUAGUUUAUC", "values": [{"measurement": "apparent Kd", "setting": "[1]; [5]", "value": 58.5, "unit": "nM"}, {"measurement": "apparent Kd", "setting": "[1]; [6]", "value": 97.1, "unit": "nM"}]}
{"sequence": "CAUGGGUGGUAUCACCCAUCCAUAGGUGAUACCAGCAUCGAAAGAUGCCCUUGGCAGCACCAACAUGAGGAUCACCCAUGUAAUA", "values": [{"measurement": "apparent Kd", "setting": "[1]; [3]", "value": 264, "unit": "nM"}, {"measurement": "apparent Kd", "setting": "[1]; [4]", "value": 202, "unit": "nM"}]}
{"sequence": "AUAUGGCGAGAUGAUACCAGACACAUGAGGAUCACCCAUGUUGAUGGUAAGUCUGCAUAUGUCCCUUGGCAGCAUAGCGACAUAU", "values": [{"measurement": "apparent Kd", "setting": "[1]; [5]", "value": 8.27, "unit": "nM"}, {"measurement": "apparent Kd", "setting": "[1]; [6]", "value": 20.8, "unit": "nM"}]}
{"sequence": "GCACCAGGUACGGAUACCAGCUGCCCGAGAUACAUGAGGAUCACCCAUGUGACCUGGUUUAGCCCUUGGCAGCUGUACCUGGUGC", "values": [{"measurement": "apparent Kd", "setting": "[1]; [3]", "value": 13.6, "unit": "nM"}, {"measurement": "apparent Kd", "setting": "[1]; [4]", "value": 9.99, "unit": "nM"}]}
{"sequence": "ACUUCAUGAGGUGAUACCAGCCAAUGACAUGAGGACAUGAGGAUCACCCAUGUUUAUGUAGGCCCUUGGCAGCACUGUAACAUGA", "values": [{"measurement": "apparent Kd", "setting": "[1]; [3]", "value": 20.6, "unit": "nM"}, {"measurement": "apparent Kd", "setting": "[1]; [4]", "value": 25.9, "unit": "nM"}]}
{"sequence": "UGACAUUGCUCAGAUACCAGACAUGAGGAUCACCCAUGUGCCAAAUAAACGUACAUAAAUGUCCCUUGGCAGCUGAGCAAUGUCU", "values": [{"measurement": "apparent Kd", "setting": "[1]; [5]", "value": 57.5, "unit": "nM"}, {"measurement": "apparent Kd", "setting": "[1]; [6]", "value": 890, "unit": "nM"}]}
{"sequence": "UACAUGAGGAUCACCCAUGUAUGAAUGGAUACCAGAUAAAAUAAGGUCCCUUGGCAGCUAGUGAAUCGAGGGUGGGUAUCAUGAU", "values": [{"measurement": "apparent Kd", "setting": "[1]; [5]", "value": 11.2, "unit": "nM"}, {"measurement": "apparent Kd", "setting": "[1]; [6]", "value": 10.3, "unit": "nM"}]}
{"sequence": "AAACUGGGUGUAAAAUAAAUAAUCACUGAUACCAGACUAUUUUAUGUCCCUUGGCAGCAGAAACAUGAGGAUCACCCAUGUAAUA", "values": [{"measurement": "apparent Kd", "setting": "[1]; [5]", "value": 20.3, "unit": "nM"}, {"measurement": "apparent Kd", "setting": "[1]; [6]", "value": 22.5, "unit": "nM"}]}
{"sequence": "ACAUCCAGAUUAAUCGUGGGCAUACUCGAUACCAGUAUUUUAACCUACCCUUGGCAGCGACAUGAGGAUCACCCAUGUGAGAUGA", "values": [{"measurement": "apparent Kd", "setting": "[1]; [5]", "value": 22.8, "unit": "nM"}, {"measurement": "apparent Kd", "setting": "[1]; [6]", "value": 30, "unit": "nM"}]}
{"sequence": "ACUUUGUCGGGUGAUACCAGCCUCGGCACAUCUCGUGCCGAACAUGAGGAUCACCCAUGUGGCCCUUGGCAGCACAUGACAACUC", "values": [{"measurement": "apparent Kd", "setting": "[1]; [3]", "value": 375, "unit": "nM"}, {"measurement": "apparent Kd", "setting": "[1]; [4]", "value": 67, "unit": "nM"}]}
{"sequence": "AGCCUAUUACAUGAGGAUCACCCAUGUGAUACCAGUCAGGAAACUGACCCUUGGCAGCGCAUGAGGAUCACCCAUGCGCUAGGCA", "values": [{"measurement": "apparent Kd", "setting": "[1]; [5]", "value": 10.1, "unit": "nM"}, {"measurement": "apparent Kd", "setting": "[1]; [6]", "value": 10.2, "unit": "nM"}]}
{"sequence": "GCACCAGGUACGGAUACCAGCUGCCAGCGUUACAUGAGGAUCACCCAUGUGAUCUGAAGUAGCCCUUGGCAGCUGUACCUGGUGC", "values": [{"measurement": "apparent Kd", "setting": "[1]; [3]", "value": 21.2, "unit": "nM"}, {"measurement": "apparent Kd", "setting": "[1]; [4]", "value": 95.9, "unit": "nM"}]}
{"sequence": "UCCCAGUAACAUGAGGAUCACCCAUGUUGGAGUGUGCCUGCUCAGGAUAUUCGCGGCAUAAAAGUGAAGAAGGGAGCUCAAACG", "values": [{"measurement": "apparent Kd", "setting": "[2]; [7]", "value": 13.1, "unit": "nM"}, {"measurement": "apparent Kd", "setting": "[2]; [8]", "value": 11.3, "unit": "nM"}]}
{"sequence": "UUUUACGCAAGUAAUUCCCGGGAACCGGAUACCAGCUCCUCCAACAGCCCUUGGCAGCCGACCACAUGAGGAUCACCCAUGUUUC", "values": [{"measurement": "apparent Kd", "setting": "[2]; [5]", "value": 11.7, "unit": "nM"}, {"measurement": "apparent Kd", "setting": "[2]; [6]", "value": 19.3, "unit": "nM"}]}
{"sequence": "ACCCGCUCCUGAGGAUAUCCGGCAUGACAUGAGGAUCACCCAUGUGGGCUCGUGGAGGGAGUGCAGGAGAAGGCAGUAGGCGCU", "values": [{"measurement": "apparent Kd", "setting": "[2]; [7]", "value": 35.7, "unit": "nM"}, {"measurement": "apparent Kd", "setting": "[2]; [8]", "value": 82.6, "unit": "nM"}]}
{"sequence": "GCAAGGGUGCGAGGAUAUAUUAGAGUCUCUGGAAUAGAAGGCGCAAACAGUGUACAUGAGGAUCACCCAUGUGUAUAUACUGCU", "values": [{"measurement": "apparent Kd", "setting": "[2]; [7]", "value": 11, "unit": "nM"}, {"measurement": "apparent Kd", "setting": "[2]; [8]", "value": 10.2, "unit": "nM"}]}
{"sequence": "AACAUACAUGAGGAUCACCCAUGUCAAGAGAUGAAAGGAUAUAACUCUAUCAGGGUAAAGUAAGAAGGUUCGACUA", "values": [{"measurement": "apparent Kd", "setting": "[2]; [9]", "value": 23.5, "unit": "nM"}, {"measurement": "apparent Kd", "setting": "[2]; [10]", "value": 20.1, "unit": "nM"}]}
{"sequence": "CAAGAAUGACGUACAGAUAACAAUAACGAUACCAGUACAUCAUUAUACCCUUGGCAGCGUUUCACAUGAGGAUCACCCAUGUACA", "values": [{"measurement": "apparent Kd", "setting": "[2]; [5]", "value": 17.4, "unit": "nM"}, {"measurement": "apparent Kd", "setting": "[2]; [6]", "value": 18.4, "unit": "nM"}]}
{"sequence": "ACAACGUAACGAGGAUAUAAUCUAAAAGUUCGGUGACGUAGACAUGAGGAUCACCCAUGUUAGUAUUAGAAGGCGUUCGGCGGG", "values": [{"measurement": "apparent Kd", "setting": "[2]; [7]", "value": 14.4, "unit": "nM"}, {"measurement": "apparent Kd", "setting": "[2]; [8]", "value": 41.9, "unit": "nM"}]}
{"sequence": "CGAGGACAUGAGGAUCACCCAUGUGACCGUGCCAAAGGAUAUCACAGGAAAUAAUACAGUUGAGAAGGUUGAUCGG", "values": [{"measurement": "apparent Kd", "setting": "[2]; [9]", "value": 47.1, "unit": "nM"}, {"measurement": "apparent Kd", "setting": "[2]; [10]", "value": 17.6, "unit": "nM"}]}
{"sequence": "GGGUAACAUGAGGAUCACCCAUGUGAGGAUAUCCAUUGUUGGCGACCGGUACGACCACGGAGAAGGCACAGUUC", "values": [{"measurement": "apparent Kd", "setting": "[2]; [7]", "value": 35, "unit": "nM"}, {"measurement": "apparent Kd", "setting": "[2]; [8]", "value": 69.5, "unit": "nM"}]}
{"sequence": "CGAAAUUCAGUAAGGAUAUUAGGAGGCUCUGCGGCUAAGAAGGUACAUGAGGAUCACCCAUGUGGCACCGCAUG", "values": [{"measurement": "apparent Kd", "setting": "[2]; [7]", "value": 7.65, "unit": "nM"}, {"measurement": "apparent Kd", "setting": "[2]; [8]", "value": 7.82, "unit": "nM"}]}
